Experimental data from different studies.
Compare with care: the assays were run in different laboratories.
LRRK2: Leucine-rich repeat serine/threonine-protein kinase 2 (LRRK2, Homo sapiens, UniProt Q5S007)
LRRK2 G2019S: Leucine-rich repeat serine/threonine-protein kinase 2 (LRRK2, Homo sapiens, UniProt Q5S007, G2019S)

Compound	target	effect on	action	technique	tested at	quantity	result
O=C1NC(=O)c2cc(Nc3ccc(F)cc3)c(Nc3ccc(F)cc3)cc21	LRRK2	cell-free assay			0.5 µM	remaining signal	99.8%
CC(C)(O)[C@H]1CC[C@H](Nc2ccc3ncc(-c4cccc(C(F)(F)F)c4)n3n2)CC1	LRRK2	enzyme activity	inhibitor		1 µM	remaining activity	66.1%
O=C1Nc2ccc(Cl)cc2C1=Cc1cc(Cl)c(O)c(Cl)c1	LRRK2	cell-free assay			0.5 µM	remaining signal	11%
NS(=O)(=O)c1cc(NC(=O)C2(c3ccccc3Cl)CC2)ccc1Oc1cccc(Cl)c1	LRRK2 G2019S	cell-free assay		competition with immobilised ligand	1 µM	remaining binding	100%
CC(C)(C)c1nc(-c2cccc(NS(=O)(=O)c3c(F)cccc3F)c2F)c(-c2ccnc(N)n2)s1	LRRK2	enzyme activity	inhibitor	radiometric	1 µM	remaining activity	102%
COc1cc(-c2cc(-c3ccc(N4CCNCC4)cc3)cnc2N)cc(OC)c1OC	LRRK2	enzyme activity	inhibitor		1 µM	inhibition	33%
O=C(O)c1cc(-c2ccc(C3CCNCC3)cc2)c2ccc(-c3ccc(C(F)(F)F)cc3)cc2c1	LRRK2	cell-free assay		competition with immobilised ligand	1 µM	remaining binding	100%
CN(C)C1CCN(CC#Cc2nn(C3CCCC3)c3nc(NCc4ccccc4)ncc23)C1 (stereo not shown)	LRRK2	enzyme activity	inhibitor	FRET	10 µM	inhibition	7%
CN([C@@H]1CCc2c(CC(=O)O)c3cc(S(C)(=O)=O)ccc3n2C1)S(=O)(=O)c1ccc(F)cc1	LRRK2	cell-free assay		competition with immobilised ligand	1 µM	remaining binding	100%
Nc1ncnc2occ(-c3ccc(NC(=O)Nc4cc(C(F)(F)F)ccc4F)cc3)c12	LRRK2 G2019S	cell-free assay	inhibitor		20 µM	remaining signal	12%
Cc1sc(C(=O)NC2COC2)cc1-n1cc(NC(=O)Nc2c(F)cccc2Cl)cn1	LRRK2	enzyme activity	inhibitor		10 µM	remaining activity	101%
Cc1nc(Cc2cccc(C(F)(F)F)c2)sc1-c1ccc(C(N)=O)nc1	LRRK2	cell-free assay		competition with immobilised ligand	1 µM	remaining binding	92%
O=C(Nc1cnn(-c2csc(C(=O)NC3COC3)c2)c1)Nc1c(F)cccc1Cl	LRRK2	enzyme activity	inhibitor		5 µM	remaining activity	91.3%
Cc1cnc(NC2CCOCC2)nc1-n1cnc(C(=O)NC(CN)c2cc(F)cc(Cl)c2)c1 (stereo not shown)	LRRK2	enzyme activity	inhibitor	radiometric	1 µM	remaining activity	95%
COc1cc(-c2cn(C3CCc4c(F)cccc4N(CC(F)(F)F)C3=O)nn2)ccc1-n1cnc(C)c1 (stereo not shown)	LRRK2 G2019S	cell-free assay		competition with immobilised ligand	1 µM	remaining binding	100%
Cc1ccc(Nc2nccc(N(C)c3ccc4c(C)n(C)nc4c3)n2)cc1S(N)(=O)=O	LRRK2	enzyme activity	inhibitor		0.5 µM	remaining activity	109%
CNCc1ccccc1-c1csc([C@H](C)Nc2nc(C)nc3cc(OC)c(OC)cc23)c1	LRRK2 G2019S	cell-free assay		competition with immobilised ligand	1 µM	remaining binding	84%
CN1CC(Oc2cnc(C#N)cc2-c2ccn3nc(NC(=O)C4CC4)cc3c2)C1	LRRK2	enzyme activity	inhibitor		1 µM	inhibition	-19%
Cc1ccc(C(=O)Nc2ccc(CN3CCN(C)CC3)c(C(F)(F)F)c2)cc1C#Cc1cnc2cccnn12	LRRK2 G2019S	enzyme activity	inhibitor		23.5 nM	remaining activity	99%
